Compound activity (PubChem BioAssay)
Compounds with a hit are over-represented: about 6.4% of the library has one in this group of screens.
Jurkat tox 60K – cytotoxic compounds reducing Jurkat cell viability; Jurkat E6.1 viability, ATP luminescence, 48 h; inhibition, % at 4 µM; 1.2% of 56,000 active; AID 463;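 active = inhibition above the mean inhibition of all tested compounds plus 3 SD, cut at about 28% in these data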
Lung fibro prol – blocks proliferation of human lung fibroblasts; AID 719; viability, % at 10 µM; 1.1% of 85,000 active; LL 47 human lung fibroblast viability, ATP luminescence; active compounds read low;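 active = viability at or below 50% in the single dose screen; inactive = viability above 50%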;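 note: compound exposure lasted 72 h before the ATP readout; 100% = median luminescence of untreated cell-only wells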
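Test system: LL 47 human lung fibroblasts / Incubation: 72 h compound exposure at 37 °C after overnight plating / Technique: luminescent ATP detection, CellTiter-Glo / Compound dosing: 0.1% DMSO in all compound wells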
Ecoli WT expand – E. coli BW25113 growth inhibition, expanded screen; AID 710; OD600 absorbance; 0.15% of 98,000 active; growth inhibition, % at 100 µM;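 active = growth inhibition above about 50% at one test dose, limit read from the data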;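 note: growth measured after 20 h incubation at 37 °C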
H69AR growth 86K – growth inhibitors of human H69AR lung tumor cells; 6% of 85,000 active; H69AR lung tumor viability, ATP luminescence, 72 h; active compounds read low; viability, % at 10 µM;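 active = viability at or below 40%; inactive = viability above 40%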;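 note: multidrug resistant small cell line overexpressing MRP-1 efflux transporter; 100% = mean luminescence of untreated control wells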
tolC growth inh – blocks growth of E. coli BW25113 tolC mutant; growth inhibition, % at 10 µM (by protocol); OD615; 2.2% of 65,000 active; AID 573;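 active = growth inhibition at or above a cutoff equal to the mean over every tested compound plus 3 SD, cut at about 60% in these data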;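 note: growth measured after 20 h incubation at 37 °C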
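Assay system: tolC-deleted E. coli BW25113. Medium: kanamycin-containing LB broth (50 µg/mL). Dosing: 10 µM final, single dose. Timing: bacterial growth with compound for 20 h at 37 °C. Detection: A615 absorbance measurement. Read-out basis: growth inhibition in percent.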
HUVEC inhibit – blocks proliferation of human endothelial cells | HUVEC proliferation, CellTiter-Glo luminescence, 72 h; active compounds read low | viability, % at 10 µM (by protocol) | 1.1% of 86,000 active;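 active = viability at or below 30%; inactive = viability above 30%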;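 note: 100% = median luminescence of DMSO-only cell control wells on each plate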
Starred values were filed as active, the others as inactive; nt = not tested or not shown.

SMILES	Jurkat tox 60K	Lung fibro prol	Ecoli WT expand	H69AR growth 86K	tolC growth inh	HUVEC inhibit
c1ccc(CCNc2ncnc3c2cnn3-c2ccccc2)cc1	0.6	110.7	nt	74.4	72.5*	95.7
Cc1cccc2sc(NC(=O)CNS(=O)(=O)c3ccc(Br)s3)nc12	3.0	93.6	-5.0	97.4	30.7	86.7
COc1ccc(-c2csc(N(CC3CCCO3)C(=O)c3cccs3)n2)cc1 (centres undefined)	1.1	99.5	-21.0	76.4	32.3	99.8
COc1nnc(-c2ccc(N3CCCCC3)c(N)c2)c2ccccc12	7.8	nt	nt	nt	62.7*	nt
Cc1cc(C)nc(NC2=NCCN2C(=O)Nc2ccc(Cl)c(Cl)c2)n1	6.1	85.2	nt	22.2*	-11.9	64.9
COc1ccc(C2c3c(ccc4ccccc34)Oc3ncn4nc(CO/N=C/c5ccccc5)nc4c32)cc1 (centres undefined)	nt	101.0	-11.0	91.5	nt	118.2
Oc1ccccc1-c1cc(-c2cccc(F)c2)n[nH]1	9.1	83.4	24.0	52.5	100.0*	39.6
Cc1ccc2c(c1)c1ncnc(N3CCN(c4ccccc4)CC3)c1n2C	-8.9	89.1	-8.0	69.8	64.2*	72.6
Cc1cc(N(C)Cc2ccccc2)nc(-c2ccccc2)n1	nt	80.3	-15.0	24.0*	25.9	62.9
COc1ccc(/C=N\NS(=O)(=O)c2ccc(Br)cc2)cc1COc1ccccc1[N+](=O)[O-]	nt	98.3	nt	63.5	nt	80.4
CCOc1ccc(-n2c(N)c(-c3nc4ccccc4[nH]3)sc2=S)cc1	nt	73.7	-25.0	22.3*	nt	54.4
O=C(O)c1cc2c(s1)-c1ccccc1OC2	nt	93.4	-9.0	98.6	-25.0	84.3
O=C(NCc1ccco1)c1nn2c(C(F)(F)F)cc(-c3cccs3)nc2c1Br	nt	79.4	-13.0	32.4*	nt	65.9
C=CCn1cc(C(=O)NCCOC)c(=O)c2cc(S(=O)(=O)N(CC)CC)ccc21	9.8	94.9	6.0	98.4	-8.6	93.0
O=C(c1cc(-c2ccncc2)nc2ccccc12)N1CCN(c2ccccn2)CC1	nt	59.6	2.0	19.4*	7.4	50.8
Cn1nc(C(F)(F)F)c(/C=N/OC(=O)c2ccccc2)c1Cl	nt	nt	1.0	nt	nt	nt
COc1ccccc1C(=O)Nc1ccc(N2CCN(S(C)(=O)=O)CC2)cc1	-1.0	107.9	-2.0	95.4	-16.6	102.4
c1nc(N2CCNCC2)c2sc3nc(N4CCOCC4)c4c(c3c2n1)CCC4	nt	4.0*	nt	7.9*	-0.9	72.4
O=C(C1=C(O)/C(=C/c2ccc(O)cc2)CCC1)C(F)(F)F	nt	98.6	nt	28.6*	nt	82.8
CC(O)CNc1nc2c(c(=O)n(C)c(=O)n2C)n1Cc1cccc(Br)c1 (centres undefined)	27.7*	91.5	-8.0	nt	-10.2	101.2
Cc1c(NC(=O)c2cc3nc(-c4ccc(Br)cc4)cc(C(F)(F)F)n3n2)c(=O)n(-c2ccccc2)n1C	nt	46.2*	nt	0.6*	nt	103.3
COCCOC(=O)C1=C(C)NC2=C(C(=O)CCC2)C1c1ccc(N(C)C)cc1 (centres undefined)	-5.6	112.9	nt	101.4	4.6	96.4
Cc1ccccc1C(=O)Nc1cccc(NC(=O)c2ccc(-c3ccc(Br)cc3)o2)c1	nt	52.0	-9.0	21.5*	nt	64.4
O=C(Cn1nc(-c2ccccc2)c2ccccc2c1=O)Nc1ccc2c(c1)nc1n2CCOC1	2.5	102.0	-12.0	29.4*	-13.6	102.7
COc1ccc(Cc2nc(-c3ccc(NC(=O)c4cccnc4)cc3)no2)cc1	22.6	102.1	6.0	6.0*	-6.0	120.2
SMILES	Jurkat tox 60K	Lung fibro prol	Ecoli WT expand	H69AR growth 86K	tolC growth inh	HUVEC inhibit
COC(=O)CCC(=O)NNC(=O)CCCOc1ccc(Cl)cc1Cl	nt	nt	6.0	nt	nt	nt
O=C(NCc1ccco1)C(C(=O)c1ccc(F)cc1)n1ccccc1=O (centres undefined)	-10.5	107.3	8.0	96.4	96.9*	103.8
CCC1Oc2ccc(C)cc2N(CC(=O)N(Cc2ccncc2)Cc2ccco2)C1=O (centres undefined)	nt	120.9	nt	34.4*	nt	95.6
COCCN(C(=O)Cc1cccs1)C(C(=O)NCc1ccc(OC)cc1)c1ccc(C)cc1 (centres undefined)	nt	nt	-6.0	nt	nt	nt
O=C(CN(Cc1ccco1)C(=O)CNS(=O)(=O)c1ccc(Cl)cc1)NC1CCCCC1	3.3	87.2	0.0	91.1	-16.8	82.3
C=C(c1ccc(O)cc1)c1ccc(O)cc1	-3.8	nt	28.0	22.6*	20.7	86.2
c1ccc(-n2ncc3c(NCc4ccccn4)ncnc32)cc1	nt	92.5	-2.0	91.9	6.0	109.7
CCCn1c(=O)c2ccccc2n2c(SCc3nc4ccccc4s3)nnc12	-0.4	nt	-3.0	30.6*	12.8	84.7
